Assay outcomes from PubChem BioAssay.
Shown are actives, neighbours in structure and some others; about 3.5% of the full set was active somewhere.
MrgX1 antagonist – human MrgX1 receptor antagonism, primary screen; B-score at 10 µM; AID 588676; MRGX1-HEK293 calcium flux, Fluo-4, BAM8-22 antagonism; hits give low values; 1.3% of 310,000 active; Q96LB2;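 active means calcium-response B-score plate-corrected more than 3 library SD below zero, starting fluorescence within 5 deviations, no agonist response on first addition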;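 further: peak minus trough fluorescence over baseline after final BAM8-22 challenge near maximal dose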
Target sequence (Q96LB2 whole entry, looked up): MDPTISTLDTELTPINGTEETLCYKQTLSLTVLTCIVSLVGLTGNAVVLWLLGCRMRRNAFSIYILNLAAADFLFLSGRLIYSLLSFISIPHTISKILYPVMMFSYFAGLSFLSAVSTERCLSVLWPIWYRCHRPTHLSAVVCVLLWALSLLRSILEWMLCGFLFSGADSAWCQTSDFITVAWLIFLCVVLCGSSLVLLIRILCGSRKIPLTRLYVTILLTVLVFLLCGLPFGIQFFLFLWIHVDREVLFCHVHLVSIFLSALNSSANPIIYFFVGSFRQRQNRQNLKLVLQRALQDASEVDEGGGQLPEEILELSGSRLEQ
RGS4 pot – RGS4 potentiation or activation. HEK293 M3R/inducible RGS4, carbachol calcium flux Fluo4; hits give low values. B-score at 10 µM. 0.92% of 310,000 active;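 active means B-score of the integrated calcium signal more than 4 SD below the library mean, with starting fluorescence not abnormally high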;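 further: negative B-score means reduced calcium response which marks RGS4 activation or potentiation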
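Test system: HEK293 cells with stable M3R and inducible RGS4; also added: carbachol at ECmax as muscarinic agonist stimulus; schedule: dye loading 30 min 37 °C, buffer rest 30 min RT; technique: kinetic calcium fluorescence imaging with Fluo4-AM dye, 2 µM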
MrgX1 PAM – allosterically activates human MrgX1 receptor signaling. Q96LB2. MrgX1-HEK293, Fluo-4 calcium flux, FDSS; hits give high values. AID 588675. 0.63% of 310,000 active. B-score at 10 µM;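 active means plate-corrected calcium response at least 3 library SD above typical, normal starting fluorescence, not activating the receptor alone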;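 further: compound read alongside a low EC10 to EC30 dose of BAM8-22 agonist; peak minus trough fluorescence over baseline measured at the second addition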
MrgX1 agonist – agonists of human MrgX1 receptor | Q96LB2 | MrgX1-HEK293 cells, Fluo-4 calcium fluorescence, agonist mode; hits give high values | B-score at 10 µM | 0.44% of 310,000 active;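 active means calcium response B-score plate-corrected fluorescence ratio at least 3 library SD, with starting fluorescence B-score inside 5 SD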
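Material – MrgX1-expressing HEK293 cells · Input – 15,000 cells seeded per well · Dosing – compound as first of three additions · Times – overnight seeding, then 1 h dark dye loading · Measured by – kinetic Fluo-4 NW fluorescence of intracellular calcium · Read-out – B-scored fluorescence response ratio · Benchmarks – positive and negative control wells on each plate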
RGS4 block – inhibitors of human RGS4; P49798; HEK293 M3R/RGS4 inducible, Fluo-4 calcium flux; hits give high values; triggered by carbachol at its EC20; B-score at 10 µM; 0.45% of 310,000 active; AID 463165;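 active means B-score, a plate-corrected calcium signal, over three deviations above library mean, with baseline fluorescence within five deviations of library mean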;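 further: RGS4 expression induced by doxycycline in cells with stable M3 receptor; B-score is computed from the integrated fluorescence ratio over baseline after carbachol; higher B-score means a larger calcium signal and so more RGS4 inhibition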
Target sequence (P49798 whole entry, looked up): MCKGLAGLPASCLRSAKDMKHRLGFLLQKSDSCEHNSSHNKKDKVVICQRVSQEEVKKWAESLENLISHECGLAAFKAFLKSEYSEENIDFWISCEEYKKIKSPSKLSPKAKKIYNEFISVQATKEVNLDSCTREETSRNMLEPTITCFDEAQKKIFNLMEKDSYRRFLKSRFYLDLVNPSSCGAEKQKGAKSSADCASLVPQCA
Numbers without * were called inactive.

How did COc1ccc(-n2nc(C(=O)NCC(=O)Nc3cccc(Cl)c3)c3ccccc3c2=O)cc1 do in these assays?
MrgX1 antagonist: inactive; RGS4 pot: inactive; MrgX1 PAM: inactive; MrgX1 agonist: inactive; RGS4 block: inactive

How did Cc1ccc(C)c(C(=O)Cn2c(NCCO)nc3ccccc32)c1 do in these assays?
MrgX1 antagonist: inactive; RGS4 pot: inactive; MrgX1 PAM: inactive; MrgX1 agonist: inactive; RGS4 block: inactive

What do the screens show for `O=C(CCN1CCc2ccccc2C1)Nc1ccc2c(c1)OCO2`?
MrgX1 antagonist: inactive; RGS4 pot: inactive; MrgX1 PAM: inactive; MrgX1 agonist: inactive; RGS4 block: inactive

What do the screens show for `Cc1cccc(C(=O)NNC(=O)CCC(=O)Nc2cccc(Cl)c2C)c1`?
MrgX1 antagonist: -6.94*; RGS4 pot: inactive; MrgX1 PAM: inactive; MrgX1 agonist: inactive; RGS4 block: inactive

How did Cc1ccc(C)c(-c2cc(C(=O)Nc3cccc(C(=O)O)c3)c3ccccc3n2)c1 do in these assays?
MrgX1 antagonist: inactive; RGS4 pot: inactive; MrgX1 PAM: inactive; MrgX1 agonist: inactive; RGS4 block: inactive

How did Cc1ccc(S(=O)(=O)/N=C2/NC(=O)/C(=C/c3cccnc3)S2)cc1 do in these assays?
MrgX1 antagonist: inactive; RGS4 pot: inactive; MrgX1 PAM: inactive; MrgX1 agonist: 31.1*; RGS4 block: inactive

What do the screens show for `COc1c(O)cc2c(c1O)[C@@H]1O[C@H](CO)[C@@H](O)[C@H](O)C1OC2=O` (stereo not given in full)?
MrgX1 antagonist: inactive; RGS4 pot: inactive; MrgX1 PAM: inactive; MrgX1 agonist: inactive; RGS4 block: inactive

Results for CC(C)(C)c1ccc(C(=O)NC(=S)NNC(=O)COc2ccccc2)cc1 ?
MrgX1 antagonist: inactive; RGS4 pot: -7.46*; MrgX1 PAM: inactive; MrgX1 agonist: 45.2*; RGS4 block: inactive

Results for CSc1ccc(CN(C)Cc2cc(=O)oc3c(C)c(C)ccc23)cc1 ?
MrgX1 antagonist: inactive; RGS4 pot: -7.17*; MrgX1 PAM: inactive; MrgX1 agonist: inactive; RGS4 block: inactive

What do the screens show for `O=C1CCCC(O)=C1N=Nc1ccc2c(c1)OCO2`?
MrgX1 antagonist: -5.04*; RGS4 pot: inactive; MrgX1 PAM: inactive; MrgX1 agonist: inactive; RGS4 block: inactive

Results for Cc1ccc(C(=O)O/N=C2/CC3CCC2(C)[C@@]3(C)CBr)cc1 (stereo not given in full) ?
MrgX1 antagonist: inactive; RGS4 pot: inactive; MrgX1 PAM: inactive; MrgX1 agonist: inactive; RGS4 block: inactive

Results for O=C1CSC(c2ccccc2[N+](=O)[O-])N1CCc1ccccc1 (stereo not given) ?
MrgX1 antagonist: inactive; RGS4 pot: inactive; MrgX1 PAM: inactive; MrgX1 agonist: inactive; RGS4 block: inactive

How did Oc1ccccc1-c1nc(NCC2CCCO2)c2ccccc2n1 (stereo not given) do in these assays?
MrgX1 antagonist: inactive; RGS4 pot: -8.45*; MrgX1 PAM: inactive; MrgX1 agonist: inactive; RGS4 block: inactive

What do the screens show for `CC(C)[C@H](NC(=O)C1CC(=O)N(c2ccc3c(c2)OCO3)C1)C(=O)NC1CCCC1` (stereo not given in full)?
MrgX1 antagonist: inactive; RGS4 pot: inactive; MrgX1 PAM: inactive; MrgX1 agonist: inactive; RGS4 block: inactive

Results for Cc1cc2oc(=O)cc(CN3CCc4ccccc43)c2cc1Cl ?
MrgX1 antagonist: inactive; RGS4 pot: inactive; MrgX1 PAM: inactive; MrgX1 agonist: 54*; RGS4 block: inactive

What do the screens show for `Cc1ccc(SC2=C(C(=O)O)CCCC2)cc1`?
MrgX1 antagonist: inactive; RGS4 pot: inactive; MrgX1 PAM: inactive; MrgX1 agonist: inactive; RGS4 block: inactive

What do the screens show for `O=C(CCOc1ccccc1)Nc1ccccc1[N+](=O)[O-]`?
MrgX1 antagonist: -5.41*; RGS4 pot: inactive; MrgX1 PAM: inactive; MrgX1 agonist: inactive; RGS4 block: inactive

What do the screens show for `CC(C)(C)C(=O)NCCCc1nc2ccccc2n1CCCOc1ccc(Cl)cc1`?
MrgX1 antagonist: -5.09*; RGS4 pot: inactive; MrgX1 PAM: inactive; MrgX1 agonist: inactive; RGS4 block: inactive

What do the screens show for `O=C(N/N=C/c1ccc(Cl)cc1)c1cc(-c2cccnc2)nc2ccccc12`?
MrgX1 antagonist: inactive; RGS4 pot: inactive; MrgX1 PAM: inactive; MrgX1 agonist: inactive; RGS4 block: inactive

What do the screens show for `CC1CCN(C(=O)C2CCC(C)(C(=O)O)C2(C)C)CC1` (stereo not given)?
MrgX1 antagonist: inactive; RGS4 pot: inactive; MrgX1 PAM: inactive; MrgX1 agonist: inactive; RGS4 block: inactive

What do the screens show for `CCCCCc1ccc(OCCCC[n+]2ccccc2)c(CCCCC)c1`?
MrgX1 antagonist: inactive; RGS4 pot: -7.75*; MrgX1 PAM: inactive; MrgX1 agonist: inactive; RGS4 block: inactive

What do the screens show for `C[n+]1ccccc1/C=C/c1cc(Br)ccc1O`?
MrgX1 antagonist: inactive; RGS4 pot: -8.51*; MrgX1 PAM: inactive; MrgX1 agonist: inactive; RGS4 block: inactive

What do the screens show for `CC1(C)CC(=O)C2=C(C1)OC(N)=C(C#N)C21C(=O)N(Cc2ccccc2Cl)c2ccccc21` (stereo not given)?
MrgX1 antagonist: inactive; RGS4 pot: inactive; MrgX1 PAM: 8.66*; MrgX1 agonist: inactive; RGS4 block: inactive

Results for COc1ccc(S(=O)(=O)Nc2ccc(F)c(F)c2)cc1C(=O)N1CCOCC1 ?
MrgX1 antagonist: inactive; RGS4 pot: inactive; MrgX1 PAM: inactive; MrgX1 agonist: inactive; RGS4 block: inactive

How did Cc1cc(NC(=O)C(C)C)ncc1NC(=O)Cc1ccccc1 do in these assays?
MrgX1 antagonist: inactive; RGS4 pot: inactive; MrgX1 PAM: inactive; MrgX1 agonist: inactive; RGS4 block: inactive

How did CCn1c(C)cc(O)c(C(=O)Nc2cccc(Cl)c2)c1=O do in these assays?
MrgX1 antagonist: inactive; RGS4 pot: inactive; MrgX1 PAM: inactive; MrgX1 agonist: inactive; RGS4 block: inactive

What do the screens show for `N#C/C(=C\c1ccc(O)c(O)c1)C(=O)NCCCc1ccccc1`?
MrgX1 antagonist: inactive; RGS4 pot: inactive; MrgX1 PAM: 6.74*; MrgX1 agonist: inactive; RGS4 block: inactive

What do the screens show for `CCN(CC)CCN(Cc1cc2cc3c(cc2[nH]c1=O)OCO3)C(=S)NCCCOC`?
MrgX1 antagonist: inactive; RGS4 pot: inactive; MrgX1 PAM: inactive; MrgX1 agonist: inactive; RGS4 block: inactive

Results for COc1cccc(Oc2cc(NN3CCCCC3)c([N+](=O)[O-])cc2[N+](=O)[O-])c1OC ?
MrgX1 antagonist: inactive; RGS4 pot: -9.12*; MrgX1 PAM: inactive; MrgX1 agonist: inactive; RGS4 block: inactive

How did Cc1nc2ccc(S(=O)(=O)NCC(=O)Nc3ccc(F)cc3)cc2s1 do in these assays?
MrgX1 antagonist: inactive; RGS4 pot: inactive; MrgX1 PAM: inactive; MrgX1 agonist: inactive; RGS4 block: inactive

How did C=CCOc1ccccc1CNCCCN1CCOCC1 do in these assays?
MrgX1 antagonist: -7.27*; RGS4 pot: inactive; MrgX1 PAM: inactive; MrgX1 agonist: inactive; RGS4 block: inactive
